What was measured:
[1] = biological target: T1, Phosphatidylinositol 4,5-bisphosphate 3-kinase catalytic subunit delta isoform (Homo sapiens, UniProt O00329); experiment: Inhibition of PI3Kdelta in human whole blood assessed as basophil degranulation by measuring CD63 surface expression on CCR3 positive cells after 60 mins by flow cytometric analysis; assay type: tissue-based
T1 sequence (O00329 whole entry): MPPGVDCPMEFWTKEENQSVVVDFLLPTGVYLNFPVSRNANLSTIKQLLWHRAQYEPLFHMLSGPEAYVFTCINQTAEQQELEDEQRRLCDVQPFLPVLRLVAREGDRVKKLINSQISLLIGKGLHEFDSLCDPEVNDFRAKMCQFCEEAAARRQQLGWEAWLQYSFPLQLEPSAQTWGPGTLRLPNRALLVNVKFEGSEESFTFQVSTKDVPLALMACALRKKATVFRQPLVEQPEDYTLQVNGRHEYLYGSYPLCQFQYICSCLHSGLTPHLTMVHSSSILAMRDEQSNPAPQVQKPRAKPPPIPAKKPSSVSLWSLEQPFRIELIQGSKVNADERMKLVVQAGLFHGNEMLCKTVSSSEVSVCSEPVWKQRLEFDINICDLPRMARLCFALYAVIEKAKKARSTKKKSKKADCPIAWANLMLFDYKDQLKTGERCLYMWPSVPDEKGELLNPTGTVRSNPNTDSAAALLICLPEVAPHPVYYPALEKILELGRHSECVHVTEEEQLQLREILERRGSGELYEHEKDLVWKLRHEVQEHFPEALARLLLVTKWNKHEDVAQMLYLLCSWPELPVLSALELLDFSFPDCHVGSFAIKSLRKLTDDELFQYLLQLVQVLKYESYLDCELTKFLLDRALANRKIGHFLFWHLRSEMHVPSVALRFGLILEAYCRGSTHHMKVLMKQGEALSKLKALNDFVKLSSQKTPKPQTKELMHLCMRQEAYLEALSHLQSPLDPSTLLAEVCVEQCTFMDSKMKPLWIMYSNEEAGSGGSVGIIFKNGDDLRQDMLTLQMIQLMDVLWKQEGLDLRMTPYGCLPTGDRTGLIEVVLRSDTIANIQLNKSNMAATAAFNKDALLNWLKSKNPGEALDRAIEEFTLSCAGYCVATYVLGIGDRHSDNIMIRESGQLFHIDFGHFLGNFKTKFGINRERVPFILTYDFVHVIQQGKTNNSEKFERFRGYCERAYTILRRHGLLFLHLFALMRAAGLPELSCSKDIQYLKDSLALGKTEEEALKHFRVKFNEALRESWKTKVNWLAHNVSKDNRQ

[2] = Clearance in human hepatocytes at 1 uM by LC/MS/MS analysis; assay type: ADME, cell-based, Hepatocyte
How it was run: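 Human hepatocytes, incubated with and without the aldehyde oxidase inhibitor raloxifene; predicted clearance calculated from turnover.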

Hepatocyte = experiment: Clearance in rat hepatocytes at 1 uM by LC/MS/MS analysis; assay type: ADME, cell-based
[3] = Plasma clearance in Lewis rat at 1 mg/kg, iv administered via infusion over 30 mins measured after 24 hrs by LC/MS/MS analysis; assay type: ADME, organism-based
How it was run: (§1)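 Female Lewis rats, n=3 per route; 30-min iv infusion at 1 mg/kg and oral dose at 5 mg/kg, both in 30% PEG 400/70% water; plasma concentration-time profiles sampled to 24 h; values as mean ± SD.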

[4] = Volume of distribution at steady state in beagle dog at 1 mg/kg, iv administered via infusion over 30 mins measured after 24 hrs by LC/MS/MS analysis; assay type: ADME, organism-based, Canis lupus familiaris; settings: in vivo, read-out: Vdss
How it was run: (§2)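 Dogs, n=3 per route; iv dose 1 mg/kg in 5% ethanol/55% PEG 400/40% citrate buffer pH 2; oral dose 5 mg/kg in 15% Captisol (w/v) in water; plasma pharmacokinetics.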

[5] = Ratio of drug level in blood to plasma in Lewis rat; assay type: ADME, cell-free; settings: blood and plasma
[6] = Ratio of drug level in blood to plasma in beagle dog; assay type: ADME, cell-free, Canis lupus familiaris; settings: blood and plasma
[7] = Half life in Lewis rat at 5 mg/kg, po administered through gavage measured after 24 hrs by LC/MS/MS analysis; assay type: ADME, organism-based; settings: in vivo
[8] = Oral bioavailability in beagle dog at 5 mg/kg administered through gavage measured after 24 hrs by LC/MS/MS analysis; assay type: ADME, organism-based, Canis lupus familiaris; settings: in vivo; how it was run: as §2
[9] = (§3) Inhibition of PI3Kdelta in rat B-cells assessed as reduction in anti IgD-mediated cell activation after 18 to 24 hrs by flow cytometric analysis
How it was run: (§4)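 Rat whole blood, ex vivo; B-cell activation stimulated by anti-IgD (BCR); EC50 and EC90 derived from inhibition of activation.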

Rattus norvegicus [10] = organism: Rattus norvegicus; experiment: as §3; how it was run: as §4
Rattus norvegicus [11] = experiment: In vivo inhibition of PI3Kdelta in collagen-induced Lewis rat arthritis model at 0.34 mg/kg administered bid through oral gavage at 2 to 12 hrs on 3rd and 7th day of compound dosing; assay type: functional
How it was run: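 Female Lewis rats with established collagen-induced arthritis got vehicle or drug by oral gavage twice daily for 7 days (study days 10–16). Blood was sampled at set times after dosing on days 3 and 7 for plasma drug levels. PI3Kδ inhibition was inferred from those levels against EC50/EC90 values from a rat whole-blood ex vivo anti-IgD (BCR)-stimulated B-cell activation assay.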

Rattus norvegicus [12] = experiment: In vivo inhibition of PI3Kdelta in collagen-induced Lewis rat arthritis model at 1.07 mg/kg administered bid through oral gavage at 2 to 12 hrs on 3rd and 7th day of compound dosing; assay type: functional
How it was run: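 CIA Lewis rats dosed orally twice daily; plasma drug levels measured in blood samples taken at set times post-dose on days 3 and 7; trough PI3Kδ inhibition estimated from EC50/EC90 of the rat whole-blood ex vivo BCR-induced B-cell activation assay.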

Rattus norvegicus [13] = experiment: Antiarthritis activity in collagen-induced Lewis rat arthritis model assessed as reduction in cartilage damage at 1.07 mg/kg administered bid through oral gavage for 7 days measured every day started on day 9 and continuing through day 16 of compound dosing relative to vehicle-treated control; assay type: functional; design: scale not given: the % may be the effect or the level left
How it was run: (§5)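 Female Lewis rats with established collagen-induced arthritis dosed orally by gavage twice daily for 7 days (study days 10–16) with vehicle, 0.34, 1.07, 4.6 or 10 mg/kg, or dexamethasone 0.03 mg/kg; right and left ankle diameters by caliper daily, days 9–16; ankle and knee sections graded 0–5 per histopathology parameter; p < 0.05 versus arthritis + vehicle.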

Rattus norvegicus [14] = experiment: Antiarthritis activity in collagen-induced Lewis rat arthritis model assessed as reduction of bone resorption at 1.07 mg/kg administered bid through oral gavage for 7 days measured every day started on day 9 and continuing through day 16 of compound dosing relative to vehicle-treated control; assay type: functional; design: scale not given: the % may be the effect or the level left; how it was run: as §5
Rattus norvegicus [15] = experiment: Antiarthritis activity in collagen-induced Lewis rat arthritis model assessed as reduction in cartilage damage administered bid through oral gavage for 7 days measured every day started on day 9 and continuing through day 16 of compound dosing; assay type: functional; how it was run: as §5
Rattus norvegicus [16] = experiment: Antiarthritis activity in collagen-induced Lewis rat arthritis model assessed as reduction of bone resorption administered bid through oral gavage for 7 days measured every day started on day 9 and continuing through day 16 of compound dosing; assay type: functional; how it was run: as §5
[17] = Cmax in Lewis rat at 1 mg/kg, iv administered via infusion over 30 mins or at 5 mg/kg, po administered via gavage by LC/MS/MS analysis; assay type: ADME, organism-based; settings: in vivo; how it was run: as §1
[18] = Tmax in Lewis rat at 1 mg/kg, iv administered via infusion over 30 mins or at 5 mg/kg, po administered via gavage by LC/MS/MS analysis; assay type: ADME, organism-based; settings: in vivo; how it was run: as §1

EC50 [1]: 1 nM
CLhep predicted at 1 µM [2]: 5.67 mL/min/kg
CLH (Hepatocyte): 23.3 mL/min/kg
clearance [3]: 12.3 mL/min/kg
Vd [4]: 1.3 L/kg
blood plasma ratio [5]: 1.4
blood plasma ratio [6]: 2.6
half-life [7]: 3.2 h
bioavailability [8]: 100%
EC50 [9]: 11 nM
EC90 (Rattus norvegicus [10]): 100 nM
Cmax [17]: 2830 nM
Tmax [18]: 1 h
Structure (SMILES): C[C@H](Nc1nc(N)nc(N)c1C#N)c1nc2cccc(F)c2c(=O)n1-c1cc(F)cc(F)c1
inhibition in vivo at 0.34 mg/kg (Rattus norvegicus [11]): 25%
inhibition in vivo at 1.07 mg/kg (Rattus norvegicus [12]): 50%
Activity (Rattus norvegicus [13]): 50%
Activity (Rattus norvegicus [14]): 63%
ED50 (Rattus norvegicus [15]): 1.5 mg/kg
ED50 (Rattus norvegicus [16]): 1.5 mg/kg
